Measurements published in ChEMBL document CHEMBL4680332, “Lead optimization of 2-hydroxymethyl imidazoles as non-hydroxamate LpxC inhibitors: Discovery of TP0586532” (Bioorg Med Chem, 2021).
Converted amounts (≈) assume the structure as drawn.

Experiments:
[1] = tested on: Klebsiella pneumoniae; assay: Antibacterial activity against Klebsiella pneumonia ATCC 13883 by CLSI based broth microdilution method; type: functional
Summary of the method: (§1)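 Broth microdilution MIC per CLSI method; E. coli ATCC 25922 and K. pneumoniae ATCC 13883.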

[2] = tested on: Escherichia coli; assay: Antibacterial activity against Escherichia coli ATCC 25922 by CLSI based broth microdilution method; type: functional; summary of the method: as §1
[3] = Inhibition of Escherichia coli LpxC using DP-3-0-(R-3-hydroxymyristoy1)-N-acetylglucosamine as substrate incubated for 120 mins by fluorescamine assay
[4] = Protein binding in human serum at 1 ug/ml incubated for 4 hrs by LC-MS/MS analysis; type: ADME, cell-free; conditions: at 1 µg/mL, read-out: PB (converted)
Summary of the method: (§2)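 Equilibrium dialysis at 1 µg/mL final in pooled male ICR mouse serum or human volunteer serum (no anticoagulant). Dialyzed against 50 mM sodium phosphate buffer at 37 °C for 4 h (5% CO2, MWCO 12000–14000). Compound on each side measured by LC-MS/MS; binding % = (Cs−Cb)/Cs×100.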

[5] = Protein binding in ICR mouse serum at 1 ug/ml incubated for 4 hrs by LC-MS/MS analysis; type: ADME, cell-free; conditions: at 1 µg/mL, read-out: PB (converted); summary of the method: as §2
[6] = Toxicity in iv dosed ICR mouse assessed as maximum tolerated dose; type: organism-based; conditions: in vivo
Summary of the method: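 Exploratory MTD study in male ICR mice (n = 2): a single intravenous tail-vein injection at dose levels of up to 200 mg/kg.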

[7] = tested on: Klebsiella pneumoniae; assay: In vivo antibacterial activity against Klebsiella pneumonia ATCC BAA-2343 infected in ICR mouse assessed as reduction in bacterial burden in lung at 50 mg/kg, sc administered after 2 hrs of infection and measured after 26 hrs of infection; type: functional; conditions: time 24 hrs
Summary of the method: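 Female ICR mice (5 weeks) made neutropenic with cyclophosphamide ip, 150 and 100 mg/kg at days −4 and −1. Intranasal inoculation with 1.5–1.9 × 10^6 CFU. Compound in 10w/v% HP-β-CD given sc 2 h post-infection (n = 5). Lung viable counts at 2 h (control) and 26 h; mean log change versus start of therapy.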

[8] = tested on: Klebsiella pneumoniae; assay: In vivo antibacterial activity against Klebsiella pneumonia 4102 infected in ICR mouse assessed as mouse survival rate at 25 mg/kg, sc administered once after 1 hr of infection and observed for 7 days relative to control; type: functional; conditions: time 7 day
Summary of the method: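 Four-week-old male ICR mice given K. pneumoniae 4102 intraperitoneally (3.8–5.5 × 10^6 CFU/mouse) in 0.5 mL suspension with 3w/v% mucin. Compound in 10w/v% HP-β-CD, single subcutaneous dose 1 h post-inoculation (n = 6). Survival followed for 7 days.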

[9] = Cardiotoxicity in iv dosed Hartley guinea pig assessed as decrease in blood pressure measured after 30 mins; type: toxicity, organism-based, Cavia porcellus; conditions: in vivo, 0.5 h
Summary of the method: (§3)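 Guinea pigs (6–7 weeks) anesthetized with pentobarbital 60 mg/kg ip, then infused iv at 8 mg/kg/h; ventilated at 15 mL/kg, 60/min. Vehicle (11w/v% SBE-β-CD, pH4) or compound infused via jugular vein for 30 min. Carotid arterial pressure and ECG recorded; QT corrected by Bazett. Heart rate, QTc, SBP and DBP expressed as change from baseline.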

[10] = Free plasma concentration in Hartley guinea pig serum assessed as fraction unbound at 180 mg/kg, iv measured after 30 mins by LC-MS/MS analysis; type: ADME, organism-based, Cavia porcellus; conditions: in vivo, 0.5 h
Summary of the method: (§4)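 Unbound plasma concentration at end of 30-min iv infusion in anesthetized guinea pigs: LC-MS/MS plasma C30min multiplied by fraction unbound, with plasma fu assumed equal to serum fu (equilibrium dialysis, 500 µg/mL in guinea pig serum).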

[11] = Cardiotoxicity in iv dosed Hartley guinea pig assessed as increase in QT prolongation measured after 30 mins; type: toxicity, organism-based, Cavia porcellus; conditions: in vivo, 0.5 h; summary of the method: as §3
[12] = Plasma concentration in Hartley guinea pig at 180 mg/kg, iv measured after 30 mins by LC-MS/MS analysis; type: ADME, organism-based, Cavia porcellus
Summary of the method: (§5)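 Anesthetized guinea pigs received a 30-min iv infusion. Blood was taken at the end of infusion and centrifuged, and plasma concentration (C30min) was measured by LC-MS/MS.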

[13] = Cardiotoxicity in iv dosed Hartley guinea pig assessed as decrease in heart rate measured after 30 mins; type: toxicity, organism-based, Cavia porcellus; conditions: in vivo, 0.5 h; summary of the method: as §3
[14] = Plasma concentration in Hartley guinea pig at 60 mg/kg, iv measured after 30 mins by LC-MS/MS analysis; type: ADME, organism-based, Cavia porcellus; summary of the method: as §5
[15] = Free plasma concentration in Hartley guinea pig serum assessed as fraction unbound at 60 mg/kg, iv measured after 30 mins by LC-MS/MS analysis; type: ADME, organism-based, Cavia porcellus; conditions: in vivo, 0.5 h; summary of the method: as §4
[16] = Plasma concentration in Hartley guinea pig at 135 mg/kg, iv measured after 30 mins by LC-MS/MS analysis; type: ADME, organism-based, Cavia porcellus; summary of the method: as §5
[17] = Free plasma concentration in Hartley guinea pig serum assessed as fraction unbound at 135 mg/kg, iv measured after 30 mins by LC-MS/MS analysis; type: ADME, organism-based, Cavia porcellus; conditions: in vivo, 0.5 h; summary of the method: as §4
[18] = in the assay text read “LCMS assay” for “fluorescamine assay”

C[C@H](O)c1nccn1[C@H](CN)c1cc(-c2ccc(C#C[C@@H]3[C@H]4CN(CCCC(=O)O)C[C@@H]34)cc2)on1
MIC [1]: 16 µg/mL (≈ 32.7 µM)
MIC [2]: 4 µg/mL (≈ 8.17 µM)

C[C@H](O)c1nccn1Cc1cc(-c2ccc(C#CC34CC(N)(C3)C4)cc2)no1
IC50 [3, 18]: 65 nM
MIC [1]: 2 µg/mL (≈ 5.34 µM)
MIC [2]: 0.5 µg/mL (≈ 1.34 µM)
fraction unbound at 4 h, 1 ug/ml [4]: 0.035
fraction unbound at 4 h, 1 ug/ml [5]: 0.069

C[C@H](O)c1nccn1[C@H](CN)c1cc(-c2ccc(C#CC34CC(N)(C3)C4)cc2)on1
IC50 [3, 18]: 279 nM
MIC [1]: 2 µg/mL (≈ 4.96 µM)
MIC [2]: 0.5 µg/mL (≈ 1.24 µM)
MTD [6]: 100 mg/kg
Activity [7]: -2.48 log10CFU
fraction unbound at 4 h, 1 ug/ml [4]: 0.103
fraction unbound at 4 h, 1 ug/ml [5]: 0.084

COCCN1CCN(c2ccc(C#Cc3cc(Cn4ccnc4[C@H](C)O)no3)cc2)CC1
IC50 [3]: 71 nM
MIC [1]: 0.5 µg/mL (≈ 1.15 µM)
MIC [2]: 0.25 µg/mL (≈ 0.574 µM)
fraction unbound at 4 h, 1 ug/ml [4]: 0.09
fraction unbound at 4 h, 1 ug/ml [5]: 0.083

C[C@H](O)c1nccn1Cc1cc(-c2ccc(C#CC3(N)CC3)cc2)on1
IC50 [3, 18]: 46 nM
MIC [1]: 1 µg/mL (≈ 2.87 µM)
MIC [2]: 0.5 µg/mL (≈ 1.44 µM)
Activity [8]: 67%
fraction unbound at 4 h, 1 ug/ml [4]: 0.07
fraction unbound at 4 h, 1 ug/ml [5]: 0.099

C[C@H](O)c1nccn1Cc1cc(C#Cc2ccc(CCCO)cc2)on1
IC50 [3]: 31 nM
MIC [1]: 2 µg/mL (≈ 5.69 µM)
MIC [2]: 0.5 µg/mL (≈ 1.42 µM)
fraction unbound at 4 h, 1 ug/ml [4]: < 0.005
fraction unbound at 4 h, 1 ug/ml [5]: < 0.005

C[C@H](O)c1nccn1Cc1cc(-c2ccc(C#C[C@H]3C[C@H](O)C3)cc2)on1
IC50 [3]: 15 nM
MIC [1]: 0.25 µg/mL (≈ 0.688 µM)
MIC [2]: 0.12 µg/mL (≈ 0.33 µM)
Activity [8]: 0%
fraction unbound at 4 h, 1 ug/ml [4]: 0.017
fraction unbound at 4 h, 1 ug/ml [5]: 0.035

C[C@H](O)c1nccn1Cc1cc(-c2ccc(C#CC34CC(N)(C3)C4)cc2)on1
IC50 [3, 18]: 49 nM
MIC [1]: 0.5 µg/mL (≈ 1.34 µM)
MIC [2]: 0.25 µg/mL (≈ 0.668 µM)
Activity [8]: 0%
fraction unbound at 4 h, 1 ug/ml [4]: 0.027
fraction unbound at 4 h, 1 ug/ml [5]: 0.034

C[C@H](O)c1nccn1Cc1cc(C#Cc2ccc(OC3CN(CCCO)C3)cc2)on1
IC50 [3]: 378 nM
MIC [1]: 8 µg/mL (≈ 18.9 µM)
MIC [2]: 2 µg/mL (≈ 4.73 µM)
fraction unbound at 4 h, 1 ug/ml [4]: 0.261
fraction unbound at 4 h, 1 ug/ml [5]: 0.165

C[C@H](O)c1nccn1Cc1cc(-c2ccc(C#C[C@@H]3[C@H]4CN(C=O)C[C@@H]34)cc2)on1
IC50 [3]: 39 nM
MIC [1]: 2 µg/mL (≈ 4.97 µM)
MIC [2]: 1 µg/mL (≈ 2.48 µM)
MTD [6]: 100 mg/kg
Activity [7]: -2.84 log10CFU
fraction unbound at 4 h, 1 ug/ml [4]: 0.095
fraction unbound at 4 h, 1 ug/ml [5]: 0.09

C[C@H](O)c1nccn1[C@H](CN)c1cc(-c2ccc(C#CC3(N)CC3)cc2)on1
IC50 [3, 18]: 282 nM
MIC [1]: 8 µg/mL (≈ 21.2 µM)
MIC [2]: 2 µg/mL (≈ 5.3 µM)

C[C@H](O)c1nccn1Cc1cc(-c2ccc(C#CCCCO)cc2)on1
IC50 [3]: 51 nM
MIC [1]: 2 µg/mL (≈ 5.69 µM)
MIC [2]: 1 µg/mL (≈ 2.85 µM)
fraction unbound at 4 h, 1 ug/ml [4]: 0.031
fraction unbound at 4 h, 1 ug/ml [5]: 0.049

C[C@H](O)c1nccn1[C@H](CN)c1cc(-c2ccc(C#C[C@@H]3[C@H]4CN(C=O)C[C@@H]34)cc2)on1
Activity [9]: Toxic
MIC [1]: 2 µg/mL (≈ 4.64 µM)
Cp(f) [10]: 59.4 µg/mL
MIC [2]: 1 µg/mL (≈ 2.32 µM)
MTD [6]: ≥ 200 mg/kg
Activity [11]: Toxic
Activity [7]: -2.47 log10CFU
concentration at 0.5 h [12]: 233 µg/mL
Activity [13]: Toxic
fraction unbound at 4 h, 1 ug/ml [4]: 0.275
fraction unbound at 4 h, 1 ug/ml [5]: 0.18

C[C@H](O)c1nccn1[C@H](CN)c1cc(-c2ccc(C#C[C@H]3C[C@H](O)C3)cc2)on1
Activity [9]: Toxic
IC50 [3, 18]: < 37 nM
MIC [1]: 1 µg/mL (≈ 2.55 µM)
MIC [2]: 0.25 µg/mL (≈ 0.637 µM)
concentration at 0.5 h [14]: 90.7 µg/mL
Cp(f) [15]: 15.6 µg/mL
MTD [6]: ≥ 200 mg/kg
Activity [11]: Toxic
Activity [7]: -1.99 log10CFU
Activity [13]: Toxic
fraction unbound at 4 h, 1 ug/ml [4]: 0.074
fraction unbound at 4 h, 1 ug/ml [5]: 0.07

C[C@H](O)c1nccn1Cc1cc(-c2ccc(C#CC3(N)CC3)cc2)no1
IC50 [3, 18]: 193 nM
MIC [1]: 4 µg/mL (≈ 11.5 µM)
MIC [2]: 1 µg/mL (≈ 2.87 µM)
fraction unbound at 4 h, 1 ug/ml [4]: 0.115
fraction unbound at 4 h, 1 ug/ml [5]: 0.15

C[C@H](O)CN1C[C@@H]2[C@@H](C#Cc3ccc(-c4cc([C@@H](CN)n5ccnc5[C@H](C)O)no4)cc3)[C@@H]2C1
Activity [9]: Toxic
MIC [1]: 4 µg/mL (≈ 8.67 µM)
MIC [2]: 1 µg/mL (≈ 2.17 µM)
MTD [6]: ≥ 200 mg/kg
Activity [11]: Toxic
Activity [7]: -1.19 log10CFU
concentration at 0.5 h [16]: 132 µg/mL
Activity [13]: Toxic
fraction unbound at 4 h, 1 ug/ml [4]: 0.212
Cp(f) [17]: 36 µg/mL
fraction unbound at 4 h, 1 ug/ml [5]: 0.151

COCC(O)CN1C[C@@H]2[C@@H](C#Cc3ccc(-c4cc(Cn5ccnc5[C@H](C)O)on4)cc3)[C@@H]2C1 (mixture of isomers)
IC50 [3]: 97 nM
MIC [1]: 0.5 µg/mL
MIC [2]: 0.5 µg/mL
Activity [8]: 17%
fraction unbound at 4 h, 1 ug/ml [4]: 0.076
fraction unbound at 4 h, 1 ug/ml [5]: 0.077

COCC(O)CN1C[C@@H]2[C@@H](C#Cc3ccc(-c4cc(Cn5ccnc5[C@H](C)O)no4)cc3)[C@@H]2C1 (mixture of isomers)
IC50 [3]: 71 nM
MIC [1]: 0.5 µg/mL
MIC [2]: 0.5 µg/mL
Activity [8]: 33%
fraction unbound at 4 h, 1 ug/ml [4]: 0.065
fraction unbound at 4 h, 1 ug/ml [5]: 0.082
